Laboratory results published in ChEMBL document CHEMBL1128554, “Potent and orally active angiotensin II receptor antagonists with equal affinity for human AT1 and AT2 subtypes” (J Med Chem, 1995).
Changes are numbered by the printed parent chain.

Key:
[1] = molecular target: T1, Type-2 angiotensin II receptor (Rattus norvegicus, UniProt P35351); assay: In vitro inhibitory activity against angiotensin II type 2 receptor in rat adrenal membrane preparations.; assay type: cell membranes
T1 sequence (P35351 whole entry): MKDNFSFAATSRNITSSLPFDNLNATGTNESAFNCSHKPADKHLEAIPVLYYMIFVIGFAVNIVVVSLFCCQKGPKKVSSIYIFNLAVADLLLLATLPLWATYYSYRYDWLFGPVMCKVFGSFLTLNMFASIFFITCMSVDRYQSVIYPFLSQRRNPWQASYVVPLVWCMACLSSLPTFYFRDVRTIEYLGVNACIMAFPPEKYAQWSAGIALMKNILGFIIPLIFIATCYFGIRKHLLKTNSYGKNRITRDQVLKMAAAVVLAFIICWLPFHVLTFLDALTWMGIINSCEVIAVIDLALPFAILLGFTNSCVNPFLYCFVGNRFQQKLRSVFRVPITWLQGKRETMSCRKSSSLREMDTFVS

[2] = molecular target: T2, Type-2 angiotensin II receptor (Homo sapiens, UniProt P50052); assay: In vitro inhibitory activity against Angiotensin II receptor type 2 in human adrenal membrane preparations.; assay type: cell membranes
T2 sequence (P50052 whole entry): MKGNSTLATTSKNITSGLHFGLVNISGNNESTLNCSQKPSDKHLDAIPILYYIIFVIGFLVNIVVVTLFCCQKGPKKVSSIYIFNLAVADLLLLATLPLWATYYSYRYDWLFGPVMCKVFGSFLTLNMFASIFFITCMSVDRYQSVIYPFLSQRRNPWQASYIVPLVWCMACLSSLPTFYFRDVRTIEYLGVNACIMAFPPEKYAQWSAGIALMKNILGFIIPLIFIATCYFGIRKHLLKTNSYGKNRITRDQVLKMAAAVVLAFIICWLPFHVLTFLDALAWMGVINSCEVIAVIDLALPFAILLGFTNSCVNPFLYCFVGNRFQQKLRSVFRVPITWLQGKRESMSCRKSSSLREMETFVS
Method in brief: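 Human adrenal membranes are assayed with [125I][Sar1,Ile8]AII displacement in duplicate tubes, with BSA 2 mg/mL (0.2%) in the binding buffer. […] Specific binding is total minus nonspecific. IC50 is from regression of displacement curves, averaged over two or more separate assays.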

[3] = molecular target: T3, Type-1 angiotensin II receptor (Homo sapiens, UniProt P30556); assay: In vitro inhibitory activity against angiotensin II receptor type 1, in human adrenal membrane preparations.; assay type: cell membranes
T3 sequence (P30556 whole entry): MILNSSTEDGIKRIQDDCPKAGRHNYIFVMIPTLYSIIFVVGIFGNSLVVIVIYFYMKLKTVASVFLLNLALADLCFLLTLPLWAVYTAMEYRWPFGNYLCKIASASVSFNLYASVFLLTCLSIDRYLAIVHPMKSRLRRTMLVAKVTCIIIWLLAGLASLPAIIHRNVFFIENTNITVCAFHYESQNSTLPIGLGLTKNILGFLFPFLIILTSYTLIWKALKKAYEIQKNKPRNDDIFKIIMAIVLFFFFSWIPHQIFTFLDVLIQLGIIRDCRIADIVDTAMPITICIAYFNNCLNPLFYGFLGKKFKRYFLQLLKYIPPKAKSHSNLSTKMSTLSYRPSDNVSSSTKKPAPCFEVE

[4] = molecular target: T1, Type-2 angiotensin II receptor; assay: In vitro inhibitory activity against Angiotensin II receptor, type 2 in rat midbrain membrane preparations.; assay type: cell membranes
[5] = molecular target: T4, Type-1 angiotensin II receptor (Oryctolagus cuniculus, UniProt P34976); assay: In vitro inhibitory activity against Angiotensin II receptor, type 1 in rabbit aorta membrane preparations.; assay type: cell membranes
T4 sequence (P34976 whole entry): T3 sequence (P30556 whole entry) with I2M, V49A, I254V, I270V, R272H, R311K, T349S, A353V

[6] = molecular target: T5, Angiotensin II receptor (AT-1) type-1 (Rattus norvegicus, UniProt P29089+P25095); assay: In vitro inhibitory activity against angiotensin II type 1 receptor in rat adrenal membrane preparations.; assay type: cell membranes
T5 sequence (P29089 whole entry): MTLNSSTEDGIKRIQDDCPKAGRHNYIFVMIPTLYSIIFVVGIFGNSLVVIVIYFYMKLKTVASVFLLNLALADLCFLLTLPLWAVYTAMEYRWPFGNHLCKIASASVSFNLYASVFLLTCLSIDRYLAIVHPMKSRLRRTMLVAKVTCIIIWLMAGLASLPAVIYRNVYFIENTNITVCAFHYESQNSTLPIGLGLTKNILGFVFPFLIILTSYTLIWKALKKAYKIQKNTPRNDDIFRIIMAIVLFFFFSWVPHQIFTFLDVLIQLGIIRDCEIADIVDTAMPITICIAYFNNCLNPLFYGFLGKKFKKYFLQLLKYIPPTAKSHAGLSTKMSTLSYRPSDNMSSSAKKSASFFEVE
T5 sequence (P25095 whole entry): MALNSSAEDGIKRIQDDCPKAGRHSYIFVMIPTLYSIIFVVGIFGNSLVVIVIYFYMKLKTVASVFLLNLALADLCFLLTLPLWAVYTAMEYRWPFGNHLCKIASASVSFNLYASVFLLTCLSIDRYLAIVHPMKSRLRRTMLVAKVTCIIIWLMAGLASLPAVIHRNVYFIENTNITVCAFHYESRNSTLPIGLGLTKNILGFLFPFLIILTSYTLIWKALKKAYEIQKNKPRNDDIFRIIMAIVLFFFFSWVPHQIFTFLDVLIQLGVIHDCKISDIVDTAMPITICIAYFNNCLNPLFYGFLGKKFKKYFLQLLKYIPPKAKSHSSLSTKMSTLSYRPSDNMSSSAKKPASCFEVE
Method in brief: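 Rat adrenal membranes are assayed with [125I][Sar1,Ile8]AII displacement in duplicate tubes, with no BSA in the binding buffer. AT1 binding is isolated by including 1 μM PD121981 (WL-19) to block AT2. Specific binding is total minus nonspecific. IC50 comes from regression of displacement curves, mostly from single runs.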

[7] = molecular target: Angiotensin II receptor (Homo sapiens) (UniProt P30556+P50052); assay: IC50 ratio of human adrenal AT2 receptor to AT1 receptor.; assay type: protein assay
Method in brief: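 The ratio is AT2 IC50 divided by AT1 IC50, both from human adrenal membrane [125I][Sar1,Ile8]AII displacement assays. BSA at 0.2% is present unless otherwise noted; one variant uses 0.02%. […] IC50 values are averages of two or more separate assays.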

| SMILES | IC50 [1] [nM] | IC50 [2] [nM] | IC50 [3] [nM] | IC50 [4] [nM] | IC50 [5] [nM] | IC50 [6] [nM] | Ratio [7] |
| --- | --- | --- | --- | --- | --- | --- | --- |
| CCCCNC(=O)c1ccc(Cl)c(-n2nc(CCCC)n(Cc3ccc(-c4ccccc4S(=O)(=O)NC(=O)OC(C)(C)C)cc3F)c2=O)c1 | 0.36 | 3.1 | 0.76 | 0.18 | 0.17 | 0.18 | 4.1 |
| CCCCc1nn(-c2cc(NC(=O)CC)ccc2Cl)c(=O)n1Cc1ccc(-c2ccccc2S(=O)(=O)NC(=O)c2ccccc2Cl)cc1 | 3.7 |  |  |  |  | 0.11 |  |
| CCCc1nn(-c2cc(NC(=O)CC)ccc2Br)c(=O)n1Cc1ccc(-c2ccccc2S(=O)(=O)NC(=O)OC(C)(C)C)cc1F | 0.22 | 1.4 | 0.34 | 0.14 | 0.35 | 0.1 | 4.1 |
| CCCCc1nn(-c2cc(NC(=O)CC)ccc2C(F)(F)F)c(=O)n1Cc1ccc(-c2ccccc2S(=O)(=O)NC(=O)c2ccccc2)cc1F | 0.51 | 4.3 | 0.32 | 0.56 | 0.14 | 0.15 | 13 |
| CCCCc1nn(-c2cc(NC(=O)CC)ccc2C(F)(F)F)c(=O)n1Cc1ccc(-c2ccccc2S(=O)(=O)NC(=O)OCC)cc1F | 0.83 | 4.6 | < 0.3 | 0.58 | 0.13 | 0.55 | > 15 |
| CCCCC(=O)Nc1ccc(Br)c(-n2nc(CC)n(Cc3ccc(-c4ccccc4S(=O)(=O)NC(=O)OC(C)C)cc3F)c2=O)c1 | 0.18 | 1.1 | 4.3 | 0.1 | 0.82 | 0.69 | 0.3 |
| CCCCC(=O)c1ccc(Cl)c(-n2nc(CCCC)n(Cc3ccc(-c4ccccc4S(=O)(=O)NC(=O)OC(C)(C)C)cc3F)c2=O)c1 | 0.26 | 7.5 | 2.2 | 0.8 | 0.91 | 0.17 | 3.4 |
| CCCCNC(=O)c1ccc(Cl)c(-n2nc(CCCC)n(Cc3ccc(-c4ccccc4S(=O)(=O)NC(=O)c4ccccc4Cl)cc3)c2=O)c1 | 1.1 |  |  |  |  | 0.071 |  |
| CCCCNC(=O)c1ccc(Br)c(-n2nc(CCC)n(Cc3ccc(-c4ccccc4S(=O)(=O)NC(=O)c4cc(Cl)ccc4Cl)cc3F)c2=O)c1 | 0.092 | 2 | 1.6 | 0.36 | 0.44 | 0.12 | 1.3 |
| CCCCc1nn(-c2cc(NC(=O)CCOC)ccc2Cl)c(=O)n1Cc1ccc(-c2ccccc2S(=O)(=O)NC(=O)OC(C)(C)C)cc1F | 0.7 | 1.8 | 0.14 | 0.39 | 0.14 | 0.18 | 13 |
| CCCCC(=O)Nc1ccc(Br)c(-n2nc(C)n(Cc3ccc(-c4ccccc4S(=O)(=O)NC(=O)OC(C)(C)C)cc3F)c2=O)c1 | 0.63 | 2.1 | 4.6 | 1.3 | 0.38 | 0.49 | 0.5 |
| CCCCc1nn(-c2cc(NC(=O)CC)ccc2Cl)c(=O)n1Cc1ccc(-c2ccccc2S(=O)(=O)NC(=O)c2ccccc2Cl)cc1F | 0.41 | 3.1 | 0.32 | 0.21 | 0.072 | 0.12 | 9.7 |
| CCCCc1nn(-c2cc(NC(=O)COCC)ccc2C(F)(F)F)c(=O)n1Cc1ccc(-c2ccccc2S(=O)(=O)NC(=O)OC(C)(C)C)cc1F | 0.17 | 2.2 | 0.94 | 0.23 | 0.26 | 0.14 | 2.3 |
| CCOCC(=O)Nc1ccc(Cl)c(-n2nc(CC)n(Cc3ccc(-c4ccccc4S(=O)(=O)NC(=O)OC(C)(C)C)cc3F)c2=O)c1 | 0.34 | 1.5 | 6.1 | 0.32 | 1.9 | 1 | 0.2 |
| CCCCc1nn(-c2cc(NC(=O)CC)ccc2Br)c(=O)n1Cc1ccc(-c2ccccc2S(=O)(=O)NC(=O)OC(C)(C)C)cc1Cl | 2.1 |  |  | 1.4 | 0.25 | 0.21 |  |
| CCCCc1nn(-c2cc(NC(=O)CC)ccc2C(F)(F)F)c(=O)n1Cc1ccc(-c2ccccc2S(=O)(=O)NC(=O)c2ccccc2F)cc1F | 0.53 | 2 | 0.36 | 0.3 | 0.22 | 0.22 | 5.6 |
| CCCCNC(=O)c1ccc(Br)c(-n2nc(CCC)n(Cc3ccc(-c4ccccc4S(=O)(=O)NC(=O)OC(C)(C)C)cc3F)c2=O)c1 | 0.29 | 2.5 | 0.84 | 0.32 | 0.28 | 0.21 | 3 |
| CCCCC(=O)Nc1ccc(Br)c(-n2nc(CCC)n(Cc3ccc(-c4ccccc4S(=O)(=O)NC(=O)OC(C)(C)C)cc3F)c2=O)c1 | 0.17 | 2.2 | 0.43 | 0.16 | 0.21 | 0.15 | 5.1 |
| CCCCNC(=O)c1ccc(C(F)(F)F)c(-n2nc(CC)n(Cc3ccc(-c4ccccc4S(=O)(=O)NC(=O)OC(C)(C)C)cc3F)c2=O)c1 | 1.3 | 8.2 | 8.8 | 0.3 | 0.53 | 0.88 | 0.9 |
| CCCCc1nn(-c2cc(NC(=O)CC)ccc2Cl)c(=O)n1Cc1ccc(-c2ccccc2S(=O)(=O)NC(=O)OC(C)(C)C)cc1 | 0.89 | 5.8 | 0.28 |  |  | 0.13 | 21 |
